Reference: PMC3878182 (Xenobiotica; the fate of foreign compounds in biological …, 2013)

What was measured:
liver tissue slices [1] = experiment: Formation of hydroxylated PCB 136 metabolites in liver tissue slices; assay type: in vitro ADME, Sprague-Dawley rats; details: for Metabolite formation, slices / Metabolite formation, medium: 2 h; for Metabolite as percent of ΣOH-PCB: slices plus medium
liver tissue slices [2] = experiment: Enantioselective analysis; assay type: in vitro ADME, Sprague-Dawley rats; details: for Enantiomeric enrichment: liver slices from PB- and DEX-treated male and female rats incubated with racemic PCB 136
Outline: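 Liver slices from PB- or DEX-pretreated rats, two per vial in 2 mL K-H buffer, were incubated with racemic test compound (final 5 μM, from DMSO) for 2 h at 37 °C under 5% CO2/95% air in a dynamic system. Triplicate incubations were run per animal. Hydroxylated metabolites were methylated; atropisomers were separated on Chirasil-Dex (5-OH) or Cyclosil-B (4-OH) columns. EF = Area E(2)/(Area E(1) + Area E(2)).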

ryanodine receptor (RyR) = details: enantioselective; ref Pessah et al., 2009; cited from earlier work
[3] = Effect of inducer treatment on body and liver weights of rats; assay type: in vivo, Sprague-Dawley rats; details: i.p. inducer treatment
liver tissue slices [4] = experiment: Liver slice viability; assay type: cell-based, Sprague-Dawley rats; details: 2 h
Outline: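 Liver slices came from adult rats, either naive or pretreated with PB or DEX, taken 24 h after the last dose into cold Krebs-Henseleit buffer, pH 7.5. Two slices per vial in 2 mL buffer received test compound (final 5 μM) or DMSO, 2 h, 37 °C, 5 % CO2/95 % air. LDH in medium and homogenate gave % release = A1×D1/(A1×D1+A2×D2); viable was <30 %.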

CYP1A2 = experiment: Hepatic P450 transcript levels; assay type: in vivo, Sprague-Dawley rats
[5] = tested on: hippocampal slice cultures; experiment: LDH release in hippocampal slice cultures; assay type: cell-based, Sprague Dawley rats (PND4 pups); details: ethanol 200 mM, 14 d exposure
Outline: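 Hippocampi from PND4 pups of timed-pregnant Sprague Dawley rats were cultured as slices. From 5 DIV, racemic test compound or vehicle (0.1 % DMSO) was added to 1 mL medium, renewed every 2 days for 14 days. LDH release was measured with a membrane-integrity fluorescence kit. Mean ± SEM, n = 2 wells per group.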

[6] = tested on: hippocampal slice cultures; experiment: Propidium iodide; assay type: cell-based, Sprague Dawley rats (PND4 pups); details: glutamate 20 mM, positive control, 3 d exposure
[7] = DEX-treated female rats, PCB 136 5 μM (10 nmol)
[8] = DEX-treated female rats, PCB 136 5 μM
[9] = DEX-treated male rats, PCB 136 5 μM (10 nmol)
[10] = DEX-treated male rats, PCB 136 5 μM
[11] = PB-treated female rats, PCB 136 5 μM (10 nmol)
[12] = PB-treated female rats, PCB 136 5 μM
[13] = PB-treated male rats, PCB 136 5 μM (10 nmol)
[14] = PB-treated male rats, PCB 136 5 μM (10 nmol), ND, not detected
[15] = PB-treated male rats, PCB 136 5 μM
[16] = naïve control (CTL) female rats, PCB 136 5 μM (10 nmol), ND, not detected
[17] = naïve control (CTL) female rats, PCB 136 5 μM, ND, not detected
[18] = naïve control (CTL) female rats
[19] = naïve control (CTL) male rats, PCB 136 5 μM (10 nmol), ND, not detected
[20] = naïve control (CTL) male rats, PCB 136 5 μM, ND, not detected

For `Oc1c(O)c(Cl)c(-c2c(Cl)ccc(Cl)c2Cl)c(Cl)c1Cl` [4,5-diOH-PCB 136, 2,2′,3,3′,6,6′-hexachlorobiphenyl-4,5-diol], the “Metabolite formation, slices” value (liver tissue slices [1]; [7]) was 3 ± 1 pmol, the “Metabolite formation, slices” value (liver tissue slices [1]; [8]) was 0.1 ± 0.0 ng/mg protein and the “Metabolite as percent of ΣOH-PCB” value (liver tissue slices [1]; DEX-treated female rats) was 1.3 ± 0.3%. The “Metabolite formation, slices” value (liver tissue slices [1]; [9]) was 6 ± 2 pmol, the “Metabolite formation, slices” value (liver tissue slices [1]; [10]) was 0.1 ± 0.0 ng/mg protein and the “Metabolite as percent of ΣOH-PCB” value (liver tissue slices [1]; DEX-treated male rats) was 0.9 ± 0.3%. The “Metabolite formation, slices” value (liver tissue slices [1]; [11]) was 6 ± 3 pmol, the “Metabolite formation, slices” value (liver tissue slices [1]; [12]) was 0.1 ± 0.1 ng/mg protein and the “Metabolite as percent of ΣOH-PCB” value (liver tissue slices [1]; PB-treated female rats) was 1.0 ± 0.4%. The “Metabolite formation, slices” value (liver tissue slices [1]; [13]) was 32 ± 15 pmol, the “Metabolite formation, medium” value (liver tissue slices [1]; [14]) was 24 ± 34 pmol and the “Metabolite formation, slices” value (liver tissue slices [1]; [15]) was 0.6 ± 0.3 ng/mg protein. The “Metabolite as percent of ΣOH-PCB” value (liver tissue slices [1]; PB-treated male rats) was 5.6 ± 3.6% and the “Metabolite level in tissue slices” value (liver tissue slices [1]; tissue slices from CTL rats) was “below the detection limit”.
In the case of `Oc1cc(Cl)c(-c2c(Cl)ccc(Cl)c2Cl)c(Cl)c1Cl` [4-OH-PCB 136, 2,2′,3,3′,6,6′-hexachlorobiphenyl-4-ol], the “Metabolite formation, slices” value (liver tissue slices [1]; [7]) is reported as 24 ± 19 pmol, the “Metabolite formation, slices” value (liver tissue slices [1]; [8]) is reported as 0.5 ± 0.3 ng/mg protein and the “Metabolite as percent of ΣOH-PCB” value (liver tissue slices [1]; DEX-treated female rats) is reported as 7.7 ± 3.5%. For the same compound, the “Metabolite formation, slices” value (liver tissue slices [1]; [9]) was 26 ± 5 pmol, the “Metabolite formation, slices” value (liver tissue slices [1]; [10]) was 0.4 ± 0.1 ng/mg protein and the “Metabolite as percent of ΣOH-PCB” value (liver tissue slices [1]; DEX-treated male rats) was 4.3 ± 0.7%. For the same compound, the “Metabolite formation, slices” value (liver tissue slices [1]; [11]) was 30 ± 4 pmol, the “Metabolite formation, slices” value (liver tissue slices [1]; [12]) was 0.7 ± 0.0 ng/mg protein and the “Metabolite as percent of ΣOH-PCB” value (liver tissue slices [1]; PB-treated female rats) was 5.8 ± 1.0%. The “Metabolite formation, slices” value (liver tissue slices [1]; [13]) was 15 ± 5 pmol, the “Metabolite formation, slices” value (liver tissue slices [1]; [15]) was 0.3 ± 0.1 ng/mg protein and the “Metabolite as percent of ΣOH-PCB” value (liver tissue slices [1]; PB-treated male rats) was 1.5 ± 0.2%. For the same compound, the “4-OH-PCB 136 levels relative to 5-OH-PCB 136 levels (times higher)” value (liver tissue slices [1]; liver slices from female CTL rats) was “approximately 3 times”, the “Metabolite formation, slices” value (liver tissue slices [1]; [16]) was 33 ± 4 pmol and the “Metabolite formation, slices” value (liver tissue slices [1]; [17]) was 0.7 ± 0.1 ng/mg protein. The “Metabolite as percent of ΣOH-PCB” value (liver tissue slices [1]; [18]) was 75 ± 16%, the “Metabolite formation, slices” value (liver tissue slices [1]; [19]) was 60 ± 30 pmol and the “Metabolite formation, slices” value (liver tissue slices [1]; [20]) was 1.0 ± 0.5 ng/mg protein. For the same compound, the “Metabolite as percent of ΣOH-PCB” value (liver tissue slices [1]; naïve control (CTL) male rats) was 57 ± 5%.
With `Oc1cc(Cl)c(Cl)c(-c2c(Cl)ccc(Cl)c2Cl)c1Cl` [5-OH-PCB 136, 2,2′,3,3′,6,6′-hexachlorobiphenyl-5-ol] the “Metabolite formation, slices” value (liver tissue slices [1]; [7]) was 240 ± 110 pmol, the “Metabolite formation, slices” value (liver tissue slices [1]; [8]) was 4.9 ± 1.1 ng/mg protein and the “Metabolite as percent of ΣOH-PCB” value (liver tissue slices [1]; DEX-treated female rats) was 91 ± 4%. For the same compound, the “Metabolite formation, slices” value (liver tissue slices [1]; [9]) was 495 ± 95 pmol, the “Metabolite formation, medium” value (liver tissue slices [1]; DEX-treated male rats, PCB 136 5 μM (10 nmol), ND, not detected) was 80 ± 37 pmol and the “Metabolite formation, slices” value (liver tissue slices [1]; [10]) was 7.7 ± 1.2 ng/mg protein. For the same compound, the “Metabolite as percent of ΣOH-PCB” value (liver tissue slices [1]; DEX-treated male rats) was 95 ± 1%, the “Metabolite formation, slices” value (liver tissue slices [1]; [11]) was 490 ± 100 pmol and the “Metabolite formation, slices” value (liver tissue slices [1]; [12]) was 11 ± 1.3 ng/mg protein. For the same compound, the “Metabolite as percent of ΣOH-PCB” value (liver tissue slices [1]; PB-treated female rats) was 93 ± 1%, the “Metabolite formation, slices” value (liver tissue slices [1]; [13]) was 900 ± 220 pmol and the “Metabolite formation, medium” value (liver tissue slices [1]; [14]) was 115 ± 22 pmol. The “Metabolite formation, slices” value (liver tissue slices [1]; [15]) was 16.0 ± 2.0 ng/mg protein, the “Metabolite as percent of ΣOH-PCB” value (liver tissue slices [1]; PB-treated male rats) was 93 ± 4% and the “Metabolite formation, slices” value (liver tissue slices [1]; [16]) was 12 ± 10 pmol. The “Metabolite formation, slices” value (liver tissue slices [1]; [17]) was 0.3 ± 0.2 ng/mg protein, the “Metabolite as percent of ΣOH-PCB” value (liver tissue slices [1]; [18]) was 25 ± 16% and the “Metabolite formation, slices” value (liver tissue slices [1]; [19]) was 50 ± 10 pmol. The “Metabolite formation, slices” value (liver tissue slices [1]; [20]) was 0.7 ± 0.2 ng/mg protein, the “Metabolite as percent of ΣOH-PCB” value (liver tissue slices [1]; naïve control (CTL) male rats) was 43 ± 5% and the “Enantiomeric fraction (EF)” value (liver tissue slices [2]; liver slices from PB- and DEX-treated male and female rats, racemic PCB 136 5 μM, 2 h, EF = Area E(2)/(Area E(1) + Area E(2)), range over groups) was 0.69–0.74.
For `Clc1ccc(Cl)c(-c2c(Cl)ccc(Cl)c2Cl)c1Cl` [(−)-PCB 136], the Enantiomeric enrichment (liver tissue slices [2]) is given as “slightly enriched” and the “Sensitization of RyR” value (ryanodine receptor (RyR)) is given as “active”.
In the case of `C[C@@H]1C[C@H]2[C@@H]3CCC4=CC(=O)C=C[C@]4(C)[C@@]3(F)[C@@H](O)C[C@]2(C)[C@@]1(O)C(=O)CO` [Dexamethasone (DEX), dexamethasone], the Liver weight ([3]; female rats) is reported as 12.1 ± 0.2 g, the “Percent change in body weight” value ([3]; female rats) is reported as −12.0 ± 4.4 % and the Liver weight ([3]; male rats) is reported as 16.8 ± 0.6 g. The “Percent change in body weight” value ([3]; male rats) was −17.0 ± 0.7 %, the LDH release (liver tissue slices [4]; liver tissue slices from DEX pretreated female rats) was 19.6 ± 10.4% and the LDH release (liver tissue slices [4]; liver tissue slices from DEX pretreated male rats) was 10.4 ± 3.6%. For the same compound, the “CYP1A2 transcript level vs CTL” value (CYP1A2; liver slices from female rats) was “not significantly changed” and the “CYP1A2 transcript level vs CTL” value (CYP1A2; liver slices from male rats) was “not changed”.
With `Oc1cc(Cl)c(-c2c(Cl)ccc(Cl)c2Cl)c(Cl)c1Cl` [E(1)-4-OH-PCB] the Enantiomeric enrichment (liver tissue slices [2]) was “enriched”.
With `Oc1cc(Cl)c(Cl)c(-c2c(Cl)ccc(Cl)c2Cl)c1Cl` [E(2)-5-OH-PCB] the Enantiomeric enrichment (liver tissue slices [2]) was “enriched to a similar extent”.
With `CCO` [ethanol, reference compound] the “LDH release relative to vehicle controls” value [5] was “significantly increased LDH release”.
In the case of `N[C@@H](CCC(=O)O)C(=O)O` [glutamate, reference compound], the PI uptake [6] is reported as “significantly increased PI uptake”.
